Experimental data taken from ChEMBL document CHEMBL1926558, “Searching for the Multi-Target-Directed Ligands against Alzheimer's disease: discovery of quinoxaline-based hybrid compounds with AChE, H₃R and BACE 1 inhibitory activities” (Bioorg Med Chem, 2011).
“And” between values parts separate entries of the source, which are not always exact repeats. Equal values may be shown once. The source made the active and inactive calls. The calls are words filed in the database; no cut-off is given here.

Legend:
Acetylcholinesterase [1] = molecular target: T1, Acetylcholinesterase (Rattus norvegicus, UniProt P37136); assay: Inhibition of AChE in rat cortex homogenates using acetylthiocholine iodide as substrate after 15 mins by Ellman's method
T1 sequence (P37136 whole entry): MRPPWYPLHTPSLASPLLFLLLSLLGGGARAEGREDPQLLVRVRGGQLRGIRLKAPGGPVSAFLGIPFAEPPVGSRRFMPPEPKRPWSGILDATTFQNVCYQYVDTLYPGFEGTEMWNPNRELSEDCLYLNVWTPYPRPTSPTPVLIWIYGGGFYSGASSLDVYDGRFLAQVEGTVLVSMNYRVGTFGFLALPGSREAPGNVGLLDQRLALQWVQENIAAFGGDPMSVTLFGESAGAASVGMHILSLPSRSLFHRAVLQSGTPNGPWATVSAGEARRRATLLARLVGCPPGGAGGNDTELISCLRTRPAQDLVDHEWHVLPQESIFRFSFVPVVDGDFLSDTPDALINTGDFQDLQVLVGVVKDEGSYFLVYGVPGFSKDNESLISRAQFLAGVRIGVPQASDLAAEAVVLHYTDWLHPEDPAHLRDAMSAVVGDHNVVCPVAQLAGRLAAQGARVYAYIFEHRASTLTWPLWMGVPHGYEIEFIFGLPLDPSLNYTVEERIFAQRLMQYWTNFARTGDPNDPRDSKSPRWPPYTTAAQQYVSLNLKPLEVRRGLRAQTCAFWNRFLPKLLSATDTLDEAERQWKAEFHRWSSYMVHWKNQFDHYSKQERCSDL

Histamine H3 receptor [2] = molecular target: T2, Histamine H3 receptor (Homo sapiens, UniProt Q9Y5N1); assay: Inverse agonist activity at histamine H3 receptor expressed in HEK293 cells co-transfected with pCRE-Luc gene assessed as inhibition of forskolin/histamine-induced cAMP accumulation after 5 hrs by luciferase reporter gene assay; format: functional, cell-based
Acetylcholinesterase [3] = molecular target: Acetylcholinesterase (Homo sapiens, UniProt P22303)
Histamine H3 receptor [4] = molecular target: T2, Histamine H3 receptor; assay: Antagonist activity at histamine H3 receptor expressed in HEK293 cells co-transfected with pCRE-Luc gene assessed as inhibition of forskolin/histamine-induced cAMP accumulation after 5 hrs by luciferase reporter gene assay; format: functional, cell-based
[5] = molecular target: Histamine H1 receptor (Homo sapiens) (UniProt P35367); assay: Antagonist activity at histamine H1 receptor expressed in HEK293 cells co-transfected with pCRE-Luc gene assessed as inhibition of forskolin/histamine-induced cAMP accumulation at 1 uM after 5 hrs by luciferase reporter gene assay; format: functional, cell-based
Procedure, shortened: (§1)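 HEK-293 cells stably expressing H1R or H2R were grown in DMEM with 10% FBS and penicillin/streptomycin at 37 °C under 5% CO2. Transfectants were selected with 800 µg/mL G418. cAMP accumulation was induced by 1 µM histamine with test compound present and read out by CRE-luciferase transcription.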

[6] = molecular target: Histamine H2 receptor (Homo sapiens) (UniProt P25021); assay: Antagonist activity at histamine H2 receptor expressed in HEK293 cells co-transfected with pCRE-Luc gene assessed as inhibition of forskolin/histamine-induced cAMP accumulation at 1 uM after 5 hrs by luciferase reporter gene assay; format: functional, cell-based; procedure, shortened: as §1
Histamine H4 receptor [7] = molecular target: T3, Histamine H4 receptor (Homo sapiens, UniProt Q9H3N8); assay: Antagonist activity at histamine H4 receptor expressed in HEK293 cells co-transfected with pCRE-Luc gene assessed as inhibition of forskolin/histamine-induced cAMP accumulation at 1 uM after 5 hrs by luciferase reporter gene assay; format: functional, cell-based
Histamine H4 receptor [8] = molecular target: T3, Histamine H4 receptor; assay: Antagonist activity at histamine H4 receptor expressed in HEK293 cells co-transfected with pCRE-Luc gene assessed as inhibition of forskolin/histamine-induced cAMP accumulation after 5 hrs by luciferase reporter gene assay; format: functional, cell-based
Histamine H3 receptor [9] = molecular target: T2, Histamine H3 receptor; assay: Antagonist activity at histamine H3 receptor expressed in HEK293 cells co-transfected with pCRE-Luc gene assessed as inhibition of forskolin/histamine-induced cAMP accumulation at 1 uM after 5 hrs by luciferase reporter gene assay; format: functional, cell-based

T2 sequence (Q9Y5N1 whole entry): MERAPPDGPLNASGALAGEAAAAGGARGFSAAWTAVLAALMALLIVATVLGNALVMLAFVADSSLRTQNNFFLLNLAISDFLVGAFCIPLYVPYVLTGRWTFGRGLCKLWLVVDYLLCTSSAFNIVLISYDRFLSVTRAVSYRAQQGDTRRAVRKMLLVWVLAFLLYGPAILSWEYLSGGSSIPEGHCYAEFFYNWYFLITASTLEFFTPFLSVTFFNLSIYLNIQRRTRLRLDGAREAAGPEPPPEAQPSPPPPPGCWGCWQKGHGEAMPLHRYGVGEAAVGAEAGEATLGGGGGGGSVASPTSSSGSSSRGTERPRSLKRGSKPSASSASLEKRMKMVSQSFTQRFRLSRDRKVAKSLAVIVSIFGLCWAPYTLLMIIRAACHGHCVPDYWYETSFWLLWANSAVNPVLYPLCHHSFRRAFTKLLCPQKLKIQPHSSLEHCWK
Histamine H2 receptor (Homo sapiens), sequence (P25021 whole entry): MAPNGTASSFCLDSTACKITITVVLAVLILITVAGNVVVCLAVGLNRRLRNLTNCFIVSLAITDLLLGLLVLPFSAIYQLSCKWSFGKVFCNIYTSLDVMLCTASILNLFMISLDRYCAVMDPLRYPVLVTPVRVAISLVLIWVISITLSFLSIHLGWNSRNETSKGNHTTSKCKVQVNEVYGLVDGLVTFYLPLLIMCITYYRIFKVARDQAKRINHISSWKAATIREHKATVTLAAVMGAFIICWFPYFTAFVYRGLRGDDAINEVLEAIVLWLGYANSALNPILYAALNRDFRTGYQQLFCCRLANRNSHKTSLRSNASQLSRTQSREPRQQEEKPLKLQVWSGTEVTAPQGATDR
T3 sequence (Q9H3N8 whole entry): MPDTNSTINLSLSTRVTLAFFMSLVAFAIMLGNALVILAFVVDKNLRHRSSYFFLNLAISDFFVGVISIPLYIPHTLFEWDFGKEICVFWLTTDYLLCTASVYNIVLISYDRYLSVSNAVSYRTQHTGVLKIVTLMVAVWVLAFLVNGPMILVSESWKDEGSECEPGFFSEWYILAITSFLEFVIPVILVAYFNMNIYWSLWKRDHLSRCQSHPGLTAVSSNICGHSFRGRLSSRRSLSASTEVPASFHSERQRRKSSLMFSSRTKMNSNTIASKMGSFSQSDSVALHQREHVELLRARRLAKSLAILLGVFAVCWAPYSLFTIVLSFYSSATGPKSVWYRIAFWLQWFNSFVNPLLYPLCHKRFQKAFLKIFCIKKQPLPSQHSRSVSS
Histamine H1 receptor (Homo sapiens), sequence (P35367 whole entry): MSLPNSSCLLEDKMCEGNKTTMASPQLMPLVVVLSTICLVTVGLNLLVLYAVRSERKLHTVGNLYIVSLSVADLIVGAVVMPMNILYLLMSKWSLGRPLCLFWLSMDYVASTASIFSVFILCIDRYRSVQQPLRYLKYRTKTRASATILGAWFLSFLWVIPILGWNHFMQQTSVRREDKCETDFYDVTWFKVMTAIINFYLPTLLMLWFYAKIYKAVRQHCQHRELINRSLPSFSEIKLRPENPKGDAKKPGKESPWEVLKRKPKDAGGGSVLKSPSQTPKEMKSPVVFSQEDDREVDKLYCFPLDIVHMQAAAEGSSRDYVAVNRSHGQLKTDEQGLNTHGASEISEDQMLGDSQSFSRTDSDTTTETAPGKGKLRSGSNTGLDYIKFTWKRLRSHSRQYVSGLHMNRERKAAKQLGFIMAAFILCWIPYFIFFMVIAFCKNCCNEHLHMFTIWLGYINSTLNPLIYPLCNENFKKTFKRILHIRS
Acetylcholinesterase (Homo sapiens, UniProt P22303), sequence (P22303 whole entry): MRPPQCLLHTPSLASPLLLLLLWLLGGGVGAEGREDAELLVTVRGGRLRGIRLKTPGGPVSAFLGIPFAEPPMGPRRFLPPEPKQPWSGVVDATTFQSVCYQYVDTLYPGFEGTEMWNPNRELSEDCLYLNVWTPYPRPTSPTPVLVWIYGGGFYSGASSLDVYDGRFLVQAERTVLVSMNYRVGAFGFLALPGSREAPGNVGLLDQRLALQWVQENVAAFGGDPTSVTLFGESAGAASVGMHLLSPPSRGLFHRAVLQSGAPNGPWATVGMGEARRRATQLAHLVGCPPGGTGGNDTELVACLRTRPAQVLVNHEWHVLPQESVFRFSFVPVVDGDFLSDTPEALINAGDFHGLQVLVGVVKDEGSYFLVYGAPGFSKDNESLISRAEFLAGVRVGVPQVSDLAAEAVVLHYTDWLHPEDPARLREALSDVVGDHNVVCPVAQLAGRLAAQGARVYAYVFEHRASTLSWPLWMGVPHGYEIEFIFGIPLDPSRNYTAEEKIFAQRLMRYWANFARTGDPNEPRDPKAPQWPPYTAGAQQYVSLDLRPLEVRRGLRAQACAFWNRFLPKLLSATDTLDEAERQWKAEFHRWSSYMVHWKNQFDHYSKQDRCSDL

## Nc1nc2ccccc2nc1NCC(=O)Nc1ccc(CN2CCCC2)cc1
Acetylcholinesterase [1]; read-out: IC50
  IC50: 1170 nM
Histamine H3 receptor [2]; hek293
  IC50: Not Active

## COc1cc2c(cc1OC)C(=O)C(Oc1ccc(CN3CCCC3)cc1)C2 (stereo not given)
Acetylcholinesterase [3]
  IC50: 50 nM

## CN1CCN(Cc2ccc(OCCNc3nc4ccccc4nc3N)cc2)CC1
Acetylcholinesterase [1]
  IC50: Not Active
Histamine H3 receptor [2]; hek293
  IC50: Not Active

## Nc1nc2ccccc2nc1NCc1ccc(CN2CCCCC2)cc1
Acetylcholinesterase [1]; read-out: IC50
  IC50: 476 nM
Histamine H3 receptor [2]; hek293
  IC50: Not Active

## Nc1nc2ccccc2nc1NCCOc1ccc(CN2CCCCC2)cc1
Acetylcholinesterase [1]; read-out: IC50
  IC50: 1600 nM
Histamine H3 receptor [4]
  IC50: 52.4 nM
Histamine H3 receptor [2]; hek293
  IC50: Not Active
[5]
  inhibition: inactive
[6]
  inhibition: inactive
Histamine H4 receptor [7]
  inhibition: Active

## Nc1nc2ccccc2nc1NC(=O)c1ccc(CN2CCCCC2)cc1 [listing 1 of 3 here]
Acetylcholinesterase [1]; read-out: IC50
  IC50: 483 nM
Histamine H3 receptor [4]
  IC50: 280 nM
Histamine H3 receptor [2]; read-out: IC50
  IC50: 189 nM
Histamine H4 receptor [8]
  IC50: > 10000 nM

## Nc1nc2ccccc2nc1/N=C/c1ccc(CN2CCCCC2)cc1
Acetylcholinesterase [1]; read-out: IC50
  IC50: 748 nM
Histamine H3 receptor [2]; hek293
  IC50: Not Active

## S=C(NC1CCCCC1)N1CCC(c2cnc[nH]2)CC1 [THIOPERAMIDE]
Histamine H3 receptor [2]; hek293
  IC50: Not Active
[5]
  inhibition: inactive
[6]
  inhibition: inactive

## Nc1nc2ccccc2nc1C(=O)Nc1ccc(CN2CCCC2)cc1
Acetylcholinesterase [1]; read-out: IC50
  IC50: 1500 nM
Histamine H3 receptor [9]
  inhibition: 72.8%
Histamine H3 receptor [4]
  IC50: 260 nM
Histamine H3 receptor [2]; read-out: IC50
  IC50: 378 nM
[5]
  inhibition: inactive
[6]
  inhibition: inactive
Histamine H4 receptor [7]
  inhibition: Active

## Nc1nc2ccccc2nc1NC(=O)c1ccc(CN2CCCCC2)cc1 [listing 2 of 3 here]
Histamine H3 receptor [9]
  inhibition: 74.4% and 65.3%
[5]
  inhibition: inactive
[6]
  inhibition: inactive
Histamine H4 receptor [7]
  inhibition: Active

## Nc1nc2ccccc2nc1NC(=O)c1ccc(CN2CCCCC2)cc1 [listing 3 of 3 here]
Acetylcholinesterase [1]; read-out: IC50
  IC50: 313 nM
Histamine H3 receptor [4]
  IC50: 511 nM
Histamine H3 receptor [2]; read-out: IC50
  IC50: 171 nM
Histamine H4 receptor [8]; hek293
  IC50: > 10000 nM

## Nc1nc2ccccc2nc1NC(=O)C1CCN(Cc2ccccc2)CC1
Acetylcholinesterase [1]
  IC50: Not Active
Histamine H3 receptor [2]; hek293
  IC50: Not Active

## Nc1nc2ccccc2nc1C(=O)Nc1ccc(CN2CCCCC2)cc1
Acetylcholinesterase [1]; read-out: IC50
  IC50: 892 nM
Histamine H3 receptor [2]; hek293
  IC50: Not Active

## Nc1nc2ccccc2nc1CNc1ccc(CN2CCCCC2)cc1
Acetylcholinesterase [1]
  IC50: Not Active
Histamine H3 receptor [4]
  IC50: 130 nM
Histamine H3 receptor [2]; hek293
  IC50: Not Active
[5]
  inhibition: inactive
[6]
  inhibition: inactive
Histamine H4 receptor [7]
  inhibition: Active

## Cl.Nc1nc2ccccc2nc1NC(=O)c1ccc(CN2CCCC2)cc1
Acetylcholinesterase [1]
  IC50: Not Active
Histamine H3 receptor [9]
  inhibition: 0.8%
Histamine H3 receptor [2]; hek293
  IC50: Not Active

## Nc1nc2ccccc2nc1NCCCOc1ccc(CN2CCCCC2)cc1
Acetylcholinesterase [1]; read-out: IC50
  IC50: 1930 nM
Histamine H3 receptor [2]; hek293
  IC50: Not Active

## Nc1nc2ccccc2nc1C(=O)NC1CCN(Cc2ccccc2)CC1
Acetylcholinesterase [1]
  IC50: Not Active
Histamine H3 receptor [2]; hek293
  IC50: Not Active

## CCN(CC)Cc1ccc(OCCNc2nc3ccccc3nc2N)cc1
Acetylcholinesterase [1]; read-out: IC50
  IC50: 3870 nM
Histamine H3 receptor [4]
  IC50: 182 nM
Histamine H3 receptor [2]; hek293
  IC50: Not Active
[5]
  inhibition: inactive
[6]
  inhibition: inactive
Histamine H4 receptor [7]
  inhibition: Active

## Nc1nc2ccccc2nc1NCC(=O)NC1CCN(Cc2ccccc2)CC1
Acetylcholinesterase [1]; read-out: IC50
  IC50: 1330 nM
Histamine H3 receptor [9]
  inhibition: 4.5%
Histamine H3 receptor [2]; hek293
  IC50: Not Active

## Nc1nc2ccccc2nc1NCC(=O)Nc1ccc(CN2CCCCC2)cc1
Acetylcholinesterase [1]; read-out: IC50
  IC50: 1160 nM
Histamine H3 receptor [2]; hek293
  IC50: Not Active
